Measurements taken from PMC3839535 (Nature chemical biology, 2013).
“Also recorded” adds a separate entry of the source.

What was measured:
[1] = target: T1, human melanopsin (Homo sapiens, UniProt Q9UHM6); assay: Radioligand binding with [^3H]2-AA41612 to CHO^Opn4 cell membranes; conditions: competition binding
T1 sequence (Q9UHM6 1-478): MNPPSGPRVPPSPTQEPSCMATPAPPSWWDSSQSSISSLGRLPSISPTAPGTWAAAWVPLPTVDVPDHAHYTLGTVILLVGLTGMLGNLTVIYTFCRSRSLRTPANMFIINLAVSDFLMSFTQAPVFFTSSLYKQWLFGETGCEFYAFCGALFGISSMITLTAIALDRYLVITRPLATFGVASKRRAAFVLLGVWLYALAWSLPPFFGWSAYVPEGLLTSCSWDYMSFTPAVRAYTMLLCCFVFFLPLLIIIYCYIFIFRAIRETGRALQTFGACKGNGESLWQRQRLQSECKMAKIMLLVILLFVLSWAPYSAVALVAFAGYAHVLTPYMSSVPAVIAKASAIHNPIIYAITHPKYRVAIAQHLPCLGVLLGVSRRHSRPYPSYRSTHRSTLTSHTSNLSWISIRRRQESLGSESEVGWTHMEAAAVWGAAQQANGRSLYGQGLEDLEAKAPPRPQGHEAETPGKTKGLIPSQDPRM
Method in brief: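 Membranes came from light-exposed CHO cells stably expressing human melanopsin. Cells were sonicated in ice-cold 20 mM Tris-HCl, 10 mM EDTA, pH 7.4, then spun at 200g for 5 min and 40,000g for 20 min at 4 °C, and washed. Assay buffer was 50 mM Tris-HCl, 1 mM EDTA, 5 mM MgSO4, pH 7.4. Saturation binding used increasing concentrations of [3H] radioligand. Competition binding used 300 pM radioligand against increasing competitor for 2 h in the dark at 25 °C. Reactions were filtered through PEI-treated glass fibre filters and counted by scintillation. Nonspecific binding was defined with 10 µM 9-cis retinal, and specific binding was taken as total minus nonspecific.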

[2] = target: T2, mouse melanopsin (Mus musculus, UniProt Q9QXZ9); assay: Melanopsin photocurrent in Xenopus oocytes; type: cell-based
T2 sequence (Q9QXZ9 1-521): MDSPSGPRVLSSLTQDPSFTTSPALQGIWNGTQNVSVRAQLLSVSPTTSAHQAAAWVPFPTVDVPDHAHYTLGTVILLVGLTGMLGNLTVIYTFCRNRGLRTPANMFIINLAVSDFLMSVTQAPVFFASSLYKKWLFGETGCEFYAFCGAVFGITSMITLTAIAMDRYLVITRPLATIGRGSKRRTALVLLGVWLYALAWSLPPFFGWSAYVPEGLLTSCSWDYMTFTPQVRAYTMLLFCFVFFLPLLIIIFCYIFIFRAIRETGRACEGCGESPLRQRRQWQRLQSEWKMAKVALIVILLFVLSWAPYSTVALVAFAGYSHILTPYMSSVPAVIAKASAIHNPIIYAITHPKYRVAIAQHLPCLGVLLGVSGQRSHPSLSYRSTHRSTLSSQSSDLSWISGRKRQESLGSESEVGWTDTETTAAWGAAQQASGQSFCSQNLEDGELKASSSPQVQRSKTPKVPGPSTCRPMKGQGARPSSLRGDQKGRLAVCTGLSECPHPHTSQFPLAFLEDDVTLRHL
Method in brief: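 Stage IV Xenopus oocytes injected with in vitro transcribed, polyadenylated mRNAs for mouse melanopsin, TrpC3, Gαq and Arrb1. Test compound was perfused for 3 min at increasing concentrations before 50 µM 11-cis retinal was added. Melanopsin photocurrent was recorded intracellularly in response to 60 s white light, averaged over n = 5 oocytes.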

[3] = target: T1, human melanopsin; assay: Ca^2+ release assay in CHO^Opn4 cells; type: cell-based
[4] = Pharmacokinetics: retina and brain levels after IP dosing; type: in vivo; conditions: mice, 30 mg kg^−1 IP, within 2 h
Method in brief: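 Mice were dosed at 30 mg kg−1 IP, and retina and brain were sampled at several times afterwards. Frozen brains were homogenised in four volumes of 50% water/30% 2-propanol/20% DMSO and spiked with internal standard. Samples were centrifuged and the supernatant analysed by LC/MS/MS. Quantitation used a standard curve (0–5,000 ng/ml) prepared in homogenate.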

[5] = test system: mice; assay: Pupillary light reflex; type: in vivo; conditions: 10^13 ph.cm^−2.s^−1
Method in brief: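 rd, WT and Opn4−/− mice carried an acrylic headpost and had at least 1 wk of recovery. Dark-adapted mice received vehicle or compound at 30 mg kg−1 IP 20 min before the first light, plus tropicamide in the left eye. The right eye was filmed under IR at 30 Hz. Each 5 min sequence was 1 min dark, 1 min 480 nm light (1 × 10^13 or 1 × 10^10 ph.cm−2.s−1), then 3 min dark. Sequences were repeated 19, 29 and 39 min post-injection. Pupil diameter was normalised to the mean of the first 20 s of darkness; n = 6–7.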

[6] = test system: 74 biological targets including GPCRs and ion channels; assay: Radioligand binding panel of 74 biological targets; conditions: 10 µM
[7] = test system: neonatal mice; assay: Negative phototaxis assay; type: in vivo; conditions: WT neonatal pups (P7-P9), 30 mg kg^−1 sub-cutaneous, 480 nm light
Method in brief: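 WT and Opn4−/− pups aged P7–P9 were tested once daily. Pups were dark-adapted for 1 h, then given vehicle or compound at 30 mg kg−1 s.c. Each pup wore a head reflective sticker and sat in a transparent tube for 10 min. After 5 min of darkness, the head end was lit with 480 nm light at 9.5 × 10^15 ph/cm2/s. IR video covered 2 min before and 5 min after light onset. Head distance was scored in 1 s bins, and mean activity was compared before and after light. Pups without any bin above 1.3 mm/bin before light were excluded.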

[8] = test system: rod/cone photoreceptors; assay: Electroretinogram; type: in vivo; conditions: WT C57BL/6J and Opn4^−/− mice, 30 mg kg^-1, recorded within 30 min of administration, versus vehicle

Structure (SMILES) | Hill slope, displacement of [^3H]2-AA41612 [1] | IC50 [2] [µM] | IC50 [3] [µM] | fraction cleared from the retina [4] [%] | effect on PLR under high light intensity ([5]; Wild type (WT) mice) | attenuation of pupil constriction in response to light ([5]; adult rd mice, 30 mg kg^−1 i.p. 20 min prior) | inhibition of radioligand binding to a panel of 74 biological targets [6] | effect on light aversion (negative phototaxis) behavior [7] | slope of Schild regression (dose ratio) plot ([3]; versus 9-cis retinal, light-exposed CHO^Opn4 cells) | effect on rod and rod/cone electroretinogram [8]
COc1cc(Cl)c(S(=O)(=O)N2CCCCC2)cc1Cl [AA41612, 1-(2,5-Dichloro-4-methoxy-benzenesulfonyl)-piperidine] | ~1.0 | 0.02 | 0.0158 ± 0.0018 | – | – | – | – | – | – | –
CC1=C(/C=C/C(C)=C\C=C\C(C)=C\C=O)C(C)(C)CCC1 [9-cis retinal, reference compound] | ~1.0 | – | – | – | – | – | – | – | – | –
COc1ccc(S(=O)(=O)N2CCCCC2)cc1C [AA92593, 1-((4-methoxy-3-methylphenyl)sulfonyl)piperidine] | ~1.0 | 0.19 | – | > 95 | attenuated PLR | ~ 50% | failed to inhibit radioligand binding | significantly reduced; also recorded: remarkably reduced light aversion behavior | 0.9 | no noticeable inhibition of rod/cone photoreceptors
